# RBBP9 inhibitor – blocks human serine hydrolase RBBP9; O75884; recombinant RBBP9, FP-Rh probe fluorescence polarization; inhibition, % at 7.94 µM; 0.2% of 220,000 active;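 active = inhibition above the campaign mean of all tested compounds plus 3 SD, cut at about 14% in these data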;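 also: plate controls were DMSO wells with RBBP9 for no effect and wells lacking RBBP9 protein for full effect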
#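 Controls: DMSO-treated enzyme wells and wells lacking RBBP9 | Material: RBBP9 protein | Technique: Fluorescence polarization | Replication: Single well per compound, no replicates | Buffer or medium: Tris-NaCl-Pluronic buffer, pH 8.0 | Timing: 30 min compound preincubation, 45 min probe labeling, 25 °C | Read-out basis: Percent inhibition from mP, scaled between DMSO and no-protein wells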
# NCF1 inh – p47phox (human) inhibition; p47phox/p22phox peptide binding, fluorescence polarization, 2 h; P14598; inhibition, % at 24.7 µM; 0.53% of 220,000 active; AID 1274;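 also: 0% = p47phox with labelled peptide and 100% = labelled peptide alone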
# 14-3-3 Bad PPI – disrupts binding of bovine 14-3-3 zeta to phospho-Bad peptide. TR-FRET 14-3-3zeta/Dy647-pBad peptide displacement, 1 h. inhibition, % at 21.7 µM. 0.71% of 220,000 active. AID 781;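 active = inhibition above about 70%, limit read from the data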;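 also: 0% = full 14-3-3 plus peptide FRET controls and 100% = background without 14-3-3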
# Target sequence (P63103 whole entry, looked up): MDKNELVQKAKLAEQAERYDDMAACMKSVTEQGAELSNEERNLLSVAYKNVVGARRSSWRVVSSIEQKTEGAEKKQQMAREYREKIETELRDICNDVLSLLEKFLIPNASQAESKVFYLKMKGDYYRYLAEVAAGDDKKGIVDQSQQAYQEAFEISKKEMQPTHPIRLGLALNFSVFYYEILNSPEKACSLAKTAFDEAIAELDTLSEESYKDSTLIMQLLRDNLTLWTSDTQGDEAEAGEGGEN
# EBV gp42 inh – inhibitors of Epstein-Barr virus glycoprotein 42; Q1HVG2; Fluorescence polarization binding assay, mP read-out; inhibition, % (tested at 21.74 µM); 0.42% of 220,000 active; in the data active = inhibition above about 50%
# Target sequence (Q1HVG2 whole entry, looked up): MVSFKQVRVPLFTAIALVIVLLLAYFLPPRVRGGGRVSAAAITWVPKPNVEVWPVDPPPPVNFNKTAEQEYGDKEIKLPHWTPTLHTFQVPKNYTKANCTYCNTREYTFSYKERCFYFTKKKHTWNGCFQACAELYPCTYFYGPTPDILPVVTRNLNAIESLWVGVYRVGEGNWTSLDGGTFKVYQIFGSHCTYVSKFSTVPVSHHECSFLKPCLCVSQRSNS
# eIF4E 4G PPI – blocks eIF4E binding to eIF4G; P63073+Q04637; TR-FRET eIF4E-eIF4GI(517-606) binding, 2 h; inhibition, % at 21.7 µM; 0.37% of 220,000 active; AID 782;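 also: 0% = full FRET control wells and 100% = background wells lacking eIF4GI fragment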
# WT yeast gro inh – growth inhibition of WT yeast, mitochondrial fusion screen. mitochondrial fusion phenotypic screen, WT strain. inhibition, % at 10 µM. 2.1% of 190,000 active. AID 1362; in the data active = inhibition above about 58%; tested in S. cerevisiae
# RBBP9 inh conf – confirmation of human RBBP9 inhibitors | inhibition, % at 7.94 µM | AID 1537 | shares compounds with RBBP9 inhibitor | recombinant RBBP9, FP-Rh probe fluorescence polarization | 36% of 410 active;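 active = inhibition above the hit cutoff derived for the primary screen, cut at about 15% in these data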;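 also: 0% = RBBP9 with DMSO and 100% = wells lacking RBBP9 protein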
# Starred values were filed as active, the others as inactive; . = no result given. A selection: hits, their analogues and other compounds. The true share with any hit is near 3.7%.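 The calls were made as follows, unless noted: active = inhibition above about 30% (limit read from the data); inactive = the rest.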
SMILES,RBBP9 inhibitor,NCF1 inh,14-3-3 Bad PPI,EBV gp42 inh,eIF4E 4G PPI,WT yeast gro inh,RBBP9 inh conf
O=C(C(Cc1ccccc1)n1cccc1)N1CCN(c2ccccc2)CC1 (configuration not stated),-8,-2,0,-3,-1,11,.
COc1cc(/C=C/c2ccc3c(Br)cc(Br)c(O)c3n2)ccc1O,17*,9,-20,-9,4,.,47*
COc1ccc(OC)c(-c2oc3ccccc3c(=O)c2O)c1,-10,-4,-3,2,-2,1,.
CCOc1ccc(-c2cc(N3C(=O)Nc4ccccc4N3O)on2)cc1,16*,-10,-2,-1,6,-3,4
O=C(NN1CCN(Cc2ccccc2)CC1)c1ccc(N2CCOCC2)c([N+](=O)[O-])c1,-1,-3,-8,-26,4,-1,.
COc1ccc(CCN2C(=NC(=O)CC(C)C)SC3CS(=O)(=O)CC32)cc1OC (configuration not stated),10,-14,1,-17,2,.,.
CC(=O)NC(=S)Nc1cccc([N+](=O)[O-])c1,17*,-3,-1,2,-5,21,1
CC(C)C1/C(=N/O)CC(c2ccccc2)NC1c1ccccc1 (configuration not stated),15*,-12,1,-10,1,.,6
COc1ccc(C)cc1NC(=O)C1CCN(S(=O)(=O)c2cccc3cccnc23)CC1,1,-2,9,-13,0,11,.
O=[N+]([O-])c1ccc(C2=NN(CCO)C(=Nc3ccc(OC(F)(F)F)cc3)SC2)cc1,-2,-12,-6,-3,-1,.,.
COc1ccc(NC(=S)NNc2ccc(S(=O)(=O)Nc3ccccc3C(=O)O)cc2[N+](=O)[O-])cc1,22*,11,14,-5,9,.,15*
Cc1nc(C)c(C(=O)NNC(=O)Nc2ccc(Cl)cc2)s1,0,-8,0,-30,-1,.,.
CC(C)c1cc(Nc2cccc(O)c2)cc(C(C)C)c1O,16*,.,.,.,.,.,-8
COc1cc(NC(=S)N2CCCC(CO)C2)c(OC)cc1Cl (configuration not stated),-5,13,9,4,-28,18,.
Cn1ncc(Br)c1NC(=O)CSc1ccc(Cl)cc1,18*,0,8,-11,6,.,3
O=c1oc2c(-c3ccc([N+](=O)[O-])cc3)cc(O)cc2s1,43*,-3,23,5,6,.,8
O=C(Nc1cccc(Cl)c1)c1cc(S(=O)(=O)NCCc2ccc(Cl)cc2)ccc1F,-32,-1,9,-3,-2,46,.
Oc1ccc(/C=N/NC(=S)Nc2cccnc2)c(O)c1O,42*,-42,72*,15,58*,.,52*
Cc1ccc(/C=N/NC(=O)NC23CC4CC(CC(C4)C2)C3)o1,-8,.,.,.,.,.,.
Cc1cc2cc3c(cc2nc1SCC(=O)O)OCCO3,-1,-8,5,-4,0,-1,.
O=C(O)CSc1nc2sc3c(c2c(=O)n1-c1ccccc1)CCC3,-8,-10,1,-13,-8,.,.
Cc1cc(=O)n2[nH]c(=O)c(N=Nc3ccccc3)c2[nH]1,16*,-11,16,-9,-2,-25,38*
O=C1c2cc([N+](=O)[O-])cc3cc([N+](=O)[O-])cc(c23)C(=O)N1c1ccccn1,15*,-7,19,-9,7,41,10
COC(=O)c1ccc(NC(=O)Nc2ccc(F)cc2)cc1,-6,-21,-9,-4,-10,24,.
CC1(C)OC(C)(C)/C(=C/Nc2ccc(O)cc2)C1=O,20*,21,10,15,21,-4,9
SMILES,RBBP9 inhibitor,NCF1 inh,14-3-3 Bad PPI,EBV gp42 inh,eIF4E 4G PPI,WT yeast gro inh,RBBP9 inh conf
O=C(N/N=C/c1ccc(O)c(O)c1O)/C(=C/c1ccc([N+](=O)[O-])cc1)NC(=O)c1ccccc1,18*,-10,2,12,22,4,38*
CCOC(=O)C(NC(=O)c1ccccc1Cl)(Nc1ccc(C)c(C)c1)C(F)(F)F (configuration not stated),2,-12,-18,-13,11,28,.
Nc1nc(N)c2c(n1)CCCC2,-3,-11,5,-21,-3,.,.
CC(C)c1ccccc1NC(=O)CNCCc1ccc(C(F)(F)F)cc1,17*,-7,14,-13,6,.,4
COc1ccc(C2Nc3cccc4cccc(c34)N2)cc1,25*,1,-5,5,3,12,21*
N#Cc1c(Cl)cccc1N1CCC(C(N)=O)CC1,3,-6,-1,-8,1,.,.
Cc1ccc(NCCCCO)cc1C,17*,3,-11,-22,5,-3,7
CC(C)C(NC(=O)c1ccc(Br)cc1)C(=O)NC1=NCCS1 (configuration not stated),3,-9,-5,-15,1,21,.

# Screening results: PubChem, several laboratories
